For experiment [1], the target named is T1, Sodium-dependent dopamine transporter (Rattus norvegicus, UniProt P23977). As to the kind of experiment: Inhibition of [3H]dopamine uptake in rat caudate putamen tissue. The class given is functional, tissue-based. In outline:
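Rat caudate putamen chopped into 225 µm slices, in oxygenated Krebs-HEPES at 37 °C. Stopped with ice-cold buffer and filtered; accumulated label extracted in methanol/HCl and counted by scintillation. Specific uptake; IC50 by linear regression on the linear portion of the concentration–response curve.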

Experiment [2] has as its target T1, Sodium-dependent dopamine transporter. Put plainly: Displacement of [3H]WIN-35428 binding to the dopamine transporter in rat caudate putamen tissue. The class given is tissue-based.

From ChEMBL document CHEMBL1132657, “CoMFA study of novel phenyl ring-substituted 3alpha-(diphenylmethoxy)tropane analogues at the dopamine transporter” (J Med Chem, 1999) come the findings set out here.

pIC50, pKi: −log10 of the molar value.

As usually defined, the pIC50 is the IC50 on a negative log10 scale, so that one unit is a factor of ten. Low values mean a high IC50, high ones a low IC50. As a reminder, the pKi is the Ki on a negative log10 scale, so that one unit is a factor of ten.

T1 sequence (P23977 whole entry): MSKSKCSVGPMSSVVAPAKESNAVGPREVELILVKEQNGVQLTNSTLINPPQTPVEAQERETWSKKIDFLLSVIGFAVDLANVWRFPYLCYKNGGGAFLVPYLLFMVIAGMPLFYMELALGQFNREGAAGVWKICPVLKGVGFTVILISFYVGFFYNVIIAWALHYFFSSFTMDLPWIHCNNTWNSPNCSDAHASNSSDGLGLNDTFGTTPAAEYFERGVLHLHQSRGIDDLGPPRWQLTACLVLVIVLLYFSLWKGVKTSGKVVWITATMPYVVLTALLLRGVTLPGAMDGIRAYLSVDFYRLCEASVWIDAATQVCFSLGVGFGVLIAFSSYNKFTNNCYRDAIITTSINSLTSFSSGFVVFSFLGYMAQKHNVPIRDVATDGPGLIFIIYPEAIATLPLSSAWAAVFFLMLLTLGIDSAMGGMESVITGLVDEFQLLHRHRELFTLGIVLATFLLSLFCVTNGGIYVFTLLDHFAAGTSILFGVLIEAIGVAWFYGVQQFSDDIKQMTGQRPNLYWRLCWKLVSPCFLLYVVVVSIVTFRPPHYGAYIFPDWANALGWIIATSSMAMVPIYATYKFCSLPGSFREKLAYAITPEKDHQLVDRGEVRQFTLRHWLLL

As for `CN1[C@@H]2CC[C@H]1C[C@@H](OC(c1ccc(F)cc1)c1cccc(Br)c1)C2` (stereo not given in full), in experiment [1], the pIC50 was 6.75. In experiment [2], this compound had a negative logarithm of the Ki (pKi) of 7.42.

In the case of `Cc1cccc(C(O[C@H]2C[C@H]3CC[C@@H](C2)N3C)c2ccccc2)c1` (stereo not given in full), in experiment [1], the pIC50 is 6.65. The compound also gave a pKi in experiment [2] of 7.11.

In the case of `CN1[C@@H]2CC[C@H]1C[C@@H](OC(c1ccccc1)c1cccc(Br)c1)C2` (stereo not given in full), the pIC50 in experiment [1] was 6.98. This compound also had a pKi in experiment [2] of 7.57.

In turn, `CN1[C@@H]2CC[C@H]1C[C@@H](OC(c1ccc(F)cc1)c1cccc(F)c1)C2` (stereo not given in full) showed a pIC50 in experiment [1] of 6.86.

In experiment [1], `CN1[C@@H]2CC[C@H]1C[C@@H](OC(c1ccc(F)cc1)c1cccc(Cl)c1)C2` (stereo not given in full) had a pIC50 of 6.91. The same compound gave a pKi in experiment [2] of 7.63.

On to `CN1[C@@H]2CC[C@H]1C[C@@H](OC(c1ccccc1)c1ccc(F)c(F)c1)C2` (stereo not given in full), for which, in experiment [1], the pIC50 was 6.74. The compound further showed a pKi in experiment [2] of 7.55.

Turning to `CN1[C@@H]2CC[C@H]1C[C@@H](OC(c1ccccc1)c1ccccc1Cl)C2` (stereo not given in full), in experiment [1], the pIC50 is 6.01.

`Cc1cccc(C(O[C@H]2C[C@H]3CC[C@@H](C2)N3C)c2ccc(F)cc2)c1` (stereo not given in full) had a pIC50 in experiment [1] of 6.97. The compound further gave a pKi in experiment [2] of 7.51.

Compound `CN1[C@@H]2CC[C@H]1C[C@@H](OC(c1ccc(F)cc1)c1ccc(Br)cc1)C2` (stereo not given in full) showed a pIC50 in experiment [1] of 7.57. Moreover, in experiment [2], the pKi is 7.82.

For `CN1[C@@H]2CC[C@H]1C[C@@H](OC(c1ccccc1)c1cccc([N+](=O)[O-])c1)C2` (stereo not given in full), the pIC50 in experiment [1] is 6.10. The pKi in experiment [2] is 6.73.

On to `CN1[C@@H]2CC[C@H]1C[C@@H](OC(c1ccc(F)cc1)c1cccc(C(F)(F)F)c1)C2` (stereo not given in full), for which the pIC50 in experiment [1] was 6.74. In experiment [2], this compound had a pKi of 7.06.
